As usually defined, the Km is the substrate concentration at which the rate is half of its maximum. Broadly, the Vmax is the top rate of the reaction or transport when substrate is in excess.

Substrate in series [1]: CC1=C(CCC(=O)NCCCN2CCN(C)CC2)C(=O)c2ccccc2C1=O
The experiment in a line: (§1) The Michaelis-Menten constant for […] by pig heart LipDH (lipoamide dehydrogenase). The essentials: (§2)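 Recombinant T. cruzi LipDH (E. coli, purified) or pig heart LipDH, 0.1–2.5 µg/mL. Buffer was 50 mM potassium phosphate, 1 mM EDTA, pH 7.0, with 100 µM NADH and naphthoquinone at 10 µM–1.2 mM; all assays carried equal DMSO. Run at 31 °C, started with enzyme, NADH decrease followed at 340 nm. Km and Vmax from Lineweaver–Burk plots. At least duplicate.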

Substrate in series [2]: CC1=CC(=O)c2c(O)cccc2C1=O
Described as §1. In short, it runs like this: as §2

Substrate in series [3]: CC1=CC(=O)c2ccccc2C1=O
The description is as §1. The essentials: as §2

Substrate in series [4]: CC1=C(CCC(=O)NCCCN2CCN(C)CC2)C(=O)c2c(O)cccc2C1=O
The experiment in a line: (§3) Vmax is the maximum velocity of the pig heart LipDH (lipoamide dehydrogenase) catalyzed NADH oxidation. In short, it runs like this: as §2

Substrate in series [5]: CC1=C(CCC(=O)NCCCN2CCN(C)CC2)C(=O)c2ccccc2C1=O
Described as §3. In short, it runs like this:
as §2

Substrate in series [6]: CC1=C(CCC(=O)O)C(=O)c2c(O)cccc2C1=O
The description is as §3. The essentials:
as §2

Substrate in series [7]: CC1=C(CCC(=O)O)C(=O)c2ccccc2C1=O
The series is described as §3. The essentials:
as §2

Substrate in series [8]: CC1=C(CCCNC(=O)OC(C)(C)C)C(=O)c2c(O)cccc2C1=O
The description is as §3. In short, it runs like this: as §2

Substrate in series [9]: CC1=C(CCCNC(=O)OC(C)(C)C)C(=O)c2ccccc2C1=O
Described as §3. The essentials:
as §2

Substrate in series [10]: CC1=CC(=O)c2c(O)cccc2C1=O
Described as §3. The essentials: as §2

Substrate in series [11]: CC1=CC(=O)c2ccccc2C1=O
The series is described as §3. The essentials:
as §2

Substrate in series [12]: CC1=C(CCC(=O)NCCCN2CCN(C)CC2)C(=O)c2c(O)cccc2C1=O
The experiment in a line: The Michaelis-Menten constant for NADH oxidation by pig heart LipDH (lipoamide dehydrogenase).

Substrate in series [13]: CC1=C(CCC(=O)O)C(=O)c2c(O)cccc2C1=O
The description is as above.

Substrate in series [14]: CC1=C(CCC(=O)O)C(=O)c2ccccc2C1=O
The description is as above.

Substrate in series [15]: CC1=C(CCCNC(=O)OC(C)(C)C)C(=O)c2c(O)cccc2C1=O
The series is described as above.

Substrate in series [16]: CC1=C(CCCNC(=O)OC(C)(C)C)C(=O)c2ccccc2C1=O
The series is described as above.

B1: Dihydrolipoyl dehydrogenase, mitochondrial (Sus scrofa), P09623 (protein)
chain: MQSWSRVYCTLAKRGHFNRIAHGLQGVSAVPLRTYADQPIDADVTVIGSGPGGYVAAIKAAQLGFKTVCIEKNETLGGTCLNVGCIPSKALLNNSHYYHMAHGKDFASRGIEMSEVRLNLEKMMEQKSNAVKALTGGIAHLFKQNKVVRVNGYGKITGKNQVTATKADGSTEVINTKNILIATGSEVTPFPGITIDEDTVVSSTGALSLKKVPEKMVVIGAGVIGVELGSVWQRLGADVTAVELLGHVGGIGIDMEVSKNFQRILQKQGFKFKLNTKVIGATKKSDGNIDVSIEAASGGKAEVITCDVLLVCIGRRPFTQNLGLEELGIELDPRGRIPVNTRFQTKIPNIYAIGDVVAGPMLAHKAEDEGIICVEGMAGGAVHIDYNCVPSVIYTHPEVAWVGKSEEQLKEEGIEYKVGKFPFAANSRAKTNADTDGMVKILGQKSTDRVLGAHIIGPGAGEMINEAALALEYGASCEDIARVCHAHPTLSEAFREANLAASFGKAINF
As to B1, the Michaelis constant (Km) worked out at 110 µM in [1]; 74 µM in series [2]; 72 µM in series [3]; 15 µM in series [12]; 75 µM in [13]; 40 µM in series [14]. Also, the figures for the Michaelis-Menten constant (Km) in series [15] and in [16] were 40 µM and 25 µM, respectively. Further, the Vmax in [4] was 1.09 µM/min/mg; in series [5] it was 3.46 µM/min/mg; in series [6], 2.2 µM/min/mg; in series [7], 1.52 µM/min/mg; in [8], 1.66 µM/min/mg; in series [9], 1.03 µM/min/mg. Besides, the maximum rate (Vmax) in series [10] was determined as 25.3 µM/min/mg; in series [11], 11.5 µM/min/mg.
